Test results taken from ChEMBL document CHEMBL1121840, “Synthesis and antiinflammatory activity of 2,2'-diaminobiphenyl derivatives” (J Med Chem, 1981).

Legend:
[1] = system: Rattus norvegicus; assay: Compound was tested for antiinflammatory activity in Rat by carrageenam edema test after peroral administration of 200 mg/kg dose; assay type: functional; conditions: route oral
Method in brief: (§1)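 CD-COBS rats, both sexes. The drug was given orally as a suspension in 1% acacia gum (10 mL/kg), then carrageenan foot edema was induced per Winter et al. Read-out was % inhibition of edema; N = 5 rats per group; Dunnet's test. "No significant effect" means inhibition below 15%.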

[2] = system: Rattus norvegicus; assay: Compound was tested for antiinflammatory activity in rat by adjuvant arthritis test after peroral administration of 50 mg/kg dose; no significant effect; assay type: functional, organism-based; parameters: dose 50 mg/kg
[3] = system: Rattus norvegicus; assay: Compound was tested for antiinflammatory activity in rats by adjuvant arthritis test after peroral administration of 50 mg/kg dose; no significant effect; assay type: functional, organism-based; parameters: dose 50 mg/kg
[4] = system: Rattus norvegicus; assay: Compound was tested for antiinflammatory activity in rats by carrageenam edema test after peroral administration of 200 mg/kg dose; assay type: functional; conditions: route oral; method in brief: as §1
[5] = system: Rattus norvegicus; assay: Compound was tested for antiinflammatory activity in rats by carrageenam edema test after peroral administration of 200 mg/kg dose; no significant effect; assay type: functional, organism-based; parameters: dose 200 mg/kg; method in brief: as §1
[6] = system: Rattus norvegicus; assay: Compound was tested for antiinflammatory activity in rats by adjuvant arthritis test after peroral administration of 50 mg/kg dose; assay type: functional; conditions: route oral
[7] = Compound was tested for lethal dose in mice after oral administration; assay type: ADME, organism-based; conditions: mouse, in vivo
Method in brief: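 CD1 mice of both sexes given single oral dose of compound suspended in 1% acacia gum (20 mL/kg); LD50 calculated by probit method.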

[8] = system: Rattus norvegicus; assay: Compound was tested for antiinflammatory activity in rats adjuvant arthritis test after peroral administration of 50 mg/kg dose; assay type: functional; conditions: route oral
[9] = system: Rattus norvegicus; assay: Compound was tested for antiinflammatory activity in rats by carrageenam induced pleurisy test at dose of 200 mg/kg, po,% reduction in leucocytes; assay type: functional
Method in brief: (§2)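 Rats were dosed orally (1% acacia gum suspension) at 48, 24 and 1 h before intrapleural carrageenan, per Di Rosa et al. Pleural exudate was assessed 6 h later as % reduction in volume and in leucocytes; N = 8 rats per group; Dunnet's test.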

[10] = system: Rattus norvegicus; assay: Compound was tested for antiinflammatory activity in rats by carrageenam induced pleurisy test at dose of 200 mg/kg, po; assay type: functional; method in brief: as §2
[11] = system: Mus musculus; assay: Compound was tested for analgesic activity in mice by phenylquinone writhing test at dose of 200 mg/kg, po; assay type: functional
Method in brief: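 Female mice received the drug orally in 1% acacia gum suspension (20 mL/kg) 1 h before i.p. 0.2 mL of 0.2% phenylquinone. Animals were caged individually and abdominal contractions counted over 20 min after injection; N = 4 mice per group; Dunnet's test.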

[12] = system: Rattus norvegicus; assay: Compound was tested for antiinflammatory activity in rat by carrageenam edema test after peroral administration of 200 mg/kg dose; assay type: functional; conditions: route oral; method in brief: as §1
[13] = system: Rattus norvegicus; assay: Compound was tested for antiinflammatory activity in rat by adjuvant arthritis test after peroral administration of 50 mg/kg dose; assay type: functional; conditions: route oral
[14] = system: Rattus norvegicus; assay: Compound was tested for antiinflammatory activity in rat by carrageenam edema test after peroral administration of 200 mg/kg dose; no significant effect; assay type: functional, organism-based; parameters: dose 200 mg/kg; method in brief: as §1

SMILES | inhibition [3] | inhibition in vivo at 200 mg/kg [4] [%] | inhibition in vivo at 50 mg/kg [6] [%] | other results
CN(C)CCNc1ccccc1-c1ccccc1NC(=O)Cc1ccc([N+](=O)[O-])cc1 |  |  |  | inhibition in vivo at 200 mg/kg [1]: 54%; inhibition [2]: No significant effect
CNc1ccccc1-c1ccccc1NC(=O)Cc1ccc(O)cc1 | No significant effect | 17 |  | 
CNc1ccccc1-c1ccccc1NC(=O)Cc1ccc([N+](=O)[O-])cc1 |  |  | 16 | inhibition [5]: No significant effect
CC(=O)Oc1ccccc1C(=O)O [ASPIRIN] |  | 40 | 32 | 
Nc1ccccc1-c1ccccc1NC(=O)Cc1ccc(O)cc1 | No significant effect | 37 |  | 
CN(C)CCCNc1ccccc1-c1ccccc1NC(=O)Cc1ccc(Cl)cc1 |  |  | 30 | inhibition [5]: No significant effect
CCCCC1C(=O)N(c2ccccc2)N(c2ccccc2)C1=O [PHENYLBUTAZONE] |  | 42 |  | LD50 [7]: 650 mg/kg; inhibition in vivo at 50 mg/kg [8]: 66%; Reduction [9]: 35%; Reduction [10]: 43%; inhibition in vivo at 200 mg/kg [11]: 45%
CCN(CC)CCNc1ccccc1-c1ccccc1NC(=O)Cc1ccc(N)cc1 | No significant effect | 33 |  | 
CN(C)CCNc1ccccc1-c1ccccc1NC(=O)Cc1ccc(N)cc1 | No significant effect | 16 |  | 
COc1ccc(CC(=O)Nc2ccccc2-c2ccccc2NCCCN(C)C)cc1 | No significant effect | 16 |  | 
CCNc1ccccc1-c1ccccc1NC(=O)Cc1ccccc1 | No significant effect | 30 |  | 
CCCNc1ccccc1-c1ccccc1NC(=O)Cc1ccc(Cl)cc1 | No significant effect | 33 |  | 
COc1ccc(CC(=O)Nc2ccccc2-c2ccccc2NCCN(C)C)cc1 | No significant effect | 65 |  | 
CCN(CC)CCNc1ccccc1-c1ccccc1NC(=O)Cc1ccc([N+](=O)[O-])cc1 |  |  |  | LD50 [7]: 1130 mg/kg; inhibition in vivo at 50 mg/kg [8]: 33%; Reduction [9]: 35%; inhibition in vivo at 200 mg/kg [12]: 54%; Reduction [10]: 48%; inhibition in vivo at 200 mg/kg [11]: 34%
CNc1ccccc1-c1ccccc1NC(=O)Cc1ccc(OC)cc1 |  | 20 | 22 | 
CCN(CC)CCCNc1ccccc1-c1ccccc1NC(=O)Cc1ccc([N+](=O)[O-])cc1 |  |  | 16 | inhibition [5]: No significant effect
CCN(CC)CCNc1ccccc1-c1ccccc1NC(=O)Cc1ccccc1 |  |  |  | inhibition in vivo at 200 mg/kg [12]: 17%; inhibition [2]: No significant effect
CN(C)CCCNc1ccccc1-c1ccccc1NC(=O)Cc1ccc([N+](=O)[O-])cc1 |  |  |  | inhibition in vivo at 50 mg/kg [13]: 24%; inhibition [14]: No significant effect
CCN(CC)CCCNc1ccccc1-c1ccccc1NC(=O)Cc1ccc(Cl)cc1 |  |  | 29 | inhibition [5]: No significant effect
CCNc1ccccc1-c1ccccc1NC(=O)Cc1ccc(O)cc1 | No significant effect | 45 |  | 
